For data set [1], the system named is MS2 coat protein. Briefly: apparent Kd, MS2 coat protein; higher = weaker binding; RNA-MaP array. In short, it runs like this: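 With or without input ligand, designed RNAs transcribed on an Illumina sequencing chip from sequenced DNA templates were incubated at room temperature with fluorescently labeled MS2 coat protein at 1.5 nM to 3 μM. The buffer was Tris-HCl pH 7.5 with KCl, MgCl2, BSA, DTT, tRNA and Tween20, and incubation ran 0.8–1.5 h at the lowest and 10–20 min at the highest concentrations. Apparent Kd is reported as the median of fits to binding curves from individual clusters. Designs measured on fewer than 10 clusters are not included.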

In data set [2] the test system is MS2 coat protein. Briefly: apparent Kd, MS2 coat protein; higher = weaker binding; RNA-MaP array; FMN 200 µM where present. In short, it runs like this:
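Designs on Illumina sequencing-chip clusters, transcribed by stalled E. coli RNA polymerase, were exposed to SNAP-549-labelled MS2 coat protein in doubling steps from 0.7 or 1.5 nM up to 3 µM, without and then with constant ligand. The buffer held 100 mM Tris-HCl pH 7.5, 80 mM KCl, 4 mM MgCl2, BSA, DTT, yeast tRNA and Tween-20. Apparent Kd values are medians of filtered per-cluster binding-curve fits to green signal normalised to red-channel RNA signal and control-cluster median Fmax.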

The mark [3] stands for this setting: designed as: OFF switch for flavin mononucleotide, no ligand.
The mark [4] stands for this setting: ligand present: flavin mononucleotide, designed as: OFF switch for flavin mononucleotide.
Where [5] appears, read: designed as: ON switch for flavin mononucleotide, no ligand.
The mark [6] stands for this setting: ligand present: flavin mononucleotide, designed as: ON switch for flavin mononucleotide.

Broadly, the apparent Kd is a dissociation constant that holds for the conditions of the assay.

Turning to “GAGCUCCACAAGAAGGGCCGUUGCCCAUGGAAGGACGGCACAUGAGGAUCACCCAUGUUGGCAGGGCAGGAUAUUGCAUUUAUU”, the “apparent Kd” value was 26 nM in the data set with MS2 coat protein [1] (setting [3]) and 82.8 nM with MS2 coat protein [1] (setting [4]). Turning to “GGUGAAUUAGUGAGGAUAUGAUAGACAAACAAAAUACAGAAGGCACAUGAGGAUCACCCAUGUGACGGAGAGAA”, the “apparent Kd” value in the data set on MS2 coat protein [1] (setting [3]) came to 6.31 nM; in the data set with MS2 coat protein [1] (setting [4]), 5.93 nM. In the same order, the values of “UGUUUGGCUUCCUUUACAUGAGGAUCACCCAUGUUAUGUAAUUAGGAUAUCCAUGUGAGAUGGUUGGAGAAGGAAUGCAUGACG” are 27 nM and 33 nM.

Regarding “UCAGUUCAAGGAUAUACAUGAGGAUCACCCAUGUACCGCAAUGUAGAAAAGUGACGUAGUAGAAGGUGAAACGA”, the “apparent Kd” value in the data set on MS2 coat protein [1] (setting [3]) was 23.6 nM; in the data set on MS2 coat protein [1] (setting [4]) it was 21 nM. As to “CAUAGAGCUAAGAAGGCGUACGGAGACAGCAUACGAGGAUAUUAACGUCCAUGAACAUGAGGAUCACCCAUGUCGAAAACCAAA”, the “apparent Kd” value in the data set on MS2 coat protein [1] (setting [5]) worked out at 8.42 nM; in the data set on MS2 coat protein [1] (setting [6]), 8.15 nM. For the sequence “AAGUCAGGAGGCGAUACCAGUUACGACAUGGCCAGUUACAUGAGGAUCACCCAUGUGCGGAACCCUUGGCAGCGCUUACAUCGCU”, the “apparent Kd” value in the data set with MS2 coat protein [1] (designed as: OFF switch for theophylline, no ligand) was found to be 23.1 nM; with MS2 coat protein [1] (ligand present: theophylline, designed as: OFF switch for theophylline), 165 nM.

Take “AGAGCGAAUCUAACAUGAGGAUCACCCAUGUGUUAUGUUCACGAGGAUAUGUAGUCACUUAGGCGACAGAAGGCGUUCCAAGUA”: the entries for the “apparent Kd” value in the data set with MS2 coat protein [1] (setting [3]) and in the data set on MS2 coat protein [1] (setting [4]) were 29.3 nM and 22 nM, respectively. For the sequence “ACAUGAGGAUCACCCAUGUUGAACUACCAUCGAGGACCGGUACGGCCGCCACUCGCGUUCUCCUUAGCAUCAAGGUCCGCGAAAC”, the “apparent Kd” value with MS2 coat protein [1] (designed as: OFF switch for tryptophan, no ligand) turned out to be 13.3 nM; in the data set with MS2 coat protein [1] (ligand present: tryptophan, designed as: OFF switch for tryptophan) it was 12.7 nM. As to “CGUCUAGUUGAGAAGGAUUCGGCGUCGGUCAUGUUAAUCUGGAAACAUGAGGAUCACCCAUGUCAAUAGGAUAUCAGGGCACUA”, the “apparent Kd” value is 11.2 nM in the data set with MS2 coat protein [1] (setting [3]) and 12.8 nM with MS2 coat protein [1] (setting [4]).

As to “AACGACAUGAGGAUCACCCAUGUAUACGACCGAAGUGUACGGUAGGAUAUCGACAGCAUAGAUAACGAGAAGGACCCUUUUGGA”, the results for the “apparent Kd” value with MS2 coat protein [1] (setting [5]) and in the data set on MS2 coat protein [1] (setting [6]) were 18.1 nM and 11.8 nM, respectively. As for “GUCAUUGCGGAGGAUAUAAAGCAAACCAAGAUGUUAGAAGGCCGGACAUGAGGAUCACCCAUGUGAUUGCACGC”, the “apparent Kd” value was 17.6 nM in the data set with MS2 coat protein [1] (setting [3]) and 15 nM in the data set on MS2 coat protein [1] (setting [4]). Turning to “AUACAACAUGAGGAUCACCCAUGUGCUUAAGUUAAAGGAUAUCUAGUGGAUUACAUGCGUAGAGAAGGUUAUUUUA”, the “apparent Kd” value with MS2 coat protein [1] (setting [5]) is 12.2 nM; in the data set on MS2 coat protein [1] (setting [6]), 8.55 nM. Turning to “CCGGAAAUAGAGGAUAUCGUAUCGGAUACGAUACGAGAAGGCUAUACAUGAGGAUCACCCAUGUGUCCUACCGG”, the “apparent Kd” value with MS2 coat protein [2] (setting [3]) came out at 16.4 nM; in the data set with MS2 coat protein [2] (setting [4]), 40.5 nM. Consider “UGUAUACAUGAGGAUCACCCAUGUCAACGUAGUCGAGGAUAUGGGCAGCCGUGAGGCGUACUAGAAGGCGAAGAGG”, for which the “apparent Kd” value in the data set with MS2 coat protein [2] (setting [5]) is 337 nM; with MS2 coat protein [2] (setting [6]), 110 nM. As for “CAGGUAGACUGAGGAUAUACAAUAAAGACCUAGUCUAUCUAGGUCAUCACAUGAGGAUCACCCAUGUAGAAGGCAGUCUGCCUG”, the “apparent Kd” value is 18.5 nM with MS2 coat protein [2] (setting [3]) and 38.2 nM with MS2 coat protein [2] (setting [4]). As for “CAGGUAGACUGAGGAUAUACACUAAACAGCUAGUCUAUCUAGCUGCUCACAUGAGGAUCACCCAUGUAGAAGGCAGUCUGCCUG”, the figures for the “apparent Kd” value with MS2 coat protein [2] (setting [3]) and in the data set on MS2 coat protein [2] (setting [4]) were 17.2 nM and 39.3 nM, respectively.

Take “AGAUGACAAAGUCAUCUCGCUUUGACAUGAGGAUCACCCAUGUAGGAUAUAUUACUCAAAGAGUAAUAGAAGGACAUGUGUCUU”: the figures for the “apparent Kd” value in the data set on MS2 coat protein [2] (setting [3]) and in the data set on MS2 coat protein [2] (setting [4]) were 37.2 nM and 104 nM, respectively. “UGUCGGAGCAGAGGAUAUUACAUGAGGAUCACCCAUGUAUGAACCAAUAGCUGGAAACAGUAAUGUAAGAAGGCUGCUCCGACA”: the “apparent Kd” value amounted to 7.33 nM in the data set with MS2 coat protein [2] (setting [3]) and 76.2 nM in the data set with MS2 coat protein [2] (setting [4]). The matching figures for “AUUGGUGGUGUAGGAUAUAACAGCAGCUGUGGUACCGUGUGUUAAGGACAUGAGGAUCACCCAUGUUAGAAGGACACUGUCCAG”: 436 nM and 75.8 nM. Consider “AGCUACGUUUCGUAGCAGCUAGGUGAGGAUAUUAAAAUUUUCACAUGAGGAUCACCCAUGUAUGUGAAGAAGGCGCCUAGAAAG”, for which the entries for the “apparent Kd” value in the data set on MS2 coat protein [2] (setting [5]) and with MS2 coat protein [2] (setting [6]) were 53.7 nM and 7.76 nM, respectively. In the case of “GUGUACAGAGGAUAUAUAUGAGCUAGGAAACUAGCAAACUCACAUGAGGAUCACCCAUGUAGAAGGCUGUACAC”, the results for the “apparent Kd” value in the data set with MS2 coat protein [2] (setting [3]) and with MS2 coat protein [2] (setting [4]) were 29.4 nM and 156 nM, respectively. In the case of “CGCUGUCACGCAGGAUAUGCAUUGGAUUACAAUGCAGAAGGGCGAUAACAUGAGGAUCACCCAUGUGUAGACAGUGAAGAAGAG”, the “apparent Kd” value worked out at 145 nM in the data set on MS2 coat protein [2] (setting [5]) and 27.2 nM in the data set on MS2 coat protein [2] (setting [6]). In the case of “ACAGAGUGAAGACAGGAUAUUCGCGAUGGCACAUGAGGAUCACCCAUGUUUUGAGCACAUAAACAGAAGAAGGGUUAAAACUCAG”, the “apparent Kd” value in the data set with MS2 coat protein [2] (setting [5]) is 132 nM; in the data set on MS2 coat protein [2] (setting [6]), 13.8 nM.

In the case of “AAAUUAAGAAGAGGAUAUUGACAUGAGGAUCACCCAUGUAUUUGGGAGUGUUUACUGAAUUCUUACGAGAAGGCUUACGAACUU”, the “apparent Kd” value in the data set on MS2 coat protein [2] (setting [4]) is 190 nM. Regarding “CGCGAACAGGCUAACAUGAGGAUCACCCAUGUGGACUCAUGGUAGGAUAUCGGGAAGGAGGAAACCGAGAAGGGCCGGUGAGCU”, the “apparent Kd” value in the data set on MS2 coat protein [2] (setting [5]) came out at 65.6 nM; in the data set on MS2 coat protein [2] (setting [6]), 86.5 nM. As to “AUCAGCUCCUCAGGAUAUACGUCACUGCGUCAGCAGUGUGGUAAGAUCACAUGAGGAUCACCCAUGUAGAAGGGACGAGCUGAU”, the “apparent Kd” value in the data set with MS2 coat protein [2] (setting [3]) worked out at 31.8 nM; with MS2 coat protein [2] (setting [4]), 140 nM. As to “AACUAAGAAUUAAUGGUGACUGACAGAAGGCAAUAGAAUGAGACCGACAUGAGGAUCACCCAUGUUGAGGAUAUGUCUUGCUAC”, the “apparent Kd” value in the data set with MS2 coat protein [2] (setting [3]) is 6.59 nM; with MS2 coat protein [2] (setting [4]), 7.2 nM. In the case of “ACGCCUCCUGUUAGGAUAUGCAUCGGGCUUCCGCAGCAGAAGGAACAUGAGGAUCACCCAUGUCAAAUAAAAUC”, the results for the “apparent Kd” value in the data set with MS2 coat protein [2] (setting [3]) and with MS2 coat protein [2] (setting [4]) were 15.3 nM and 94.4 nM, respectively. The matching figures for “CCGCAAAUGUAGGAUAUCGUAUCGGAUACGAUACGAGAAGGGCAUACAUGAGGAUCACCCAUGUGUCCUAGCGG”: 14.6 nM and 15.7 nM.

In the case of “UUAUGGAUUACAGGAUAUGUUAGUUUUAAGUGUAUUGGUUAUUACUUAAUUACAGAAGGGUAUUACAUGAGGAUCACCCAUGUA”, the “apparent Kd” value in the data set on MS2 coat protein [2] (setting [5]) is 16.4 nM; in the data set with MS2 coat protein [2] (setting [6]) it was 11.8 nM. In the case of “CAUCAGGUACGAGGAUAUCCGCGAUCUCUUCGAGGAGAAGGCGUACAUGAGGAUCACCCAUGUGGGCGAGGCAGACGAAGUCUG”, the “apparent Kd” value in the data set with MS2 coat protein [2] (setting [3]) was found to be 96.3 nM; in the data set on MS2 coat protein [2] (setting [4]) it was 60.9 nM. In the same order, the values of “GAGAAGUCAGGAUAUGCAUGGCGGGACUUGCGUCGUGGCGUGCAGAAGGGACAUGAGGAUCACCCAUGUGGAGA” are 125 nM and 291 nM. Consider “AGAUUUGUACAUGAGGAUCACCCAUGUUAAUAGGUGGUAGUCAGAAGGCAUUGAUAGAGUUUUAAUGAGGAUAUGAAUAUACAG”, for which the results for the “apparent Kd” value with MS2 coat protein [2] (setting [5]) and in the data set with MS2 coat protein [2] (setting [6]) were 267 nM and 126 nM, respectively. Turning to “UUAGAAAUGUUAGGAUAUUAAUAUUUUUUUAGUAUGAUCUACAUGAGGAUCACCCAUGUUAAUAUUAAGAAGGAACAUUUUAUU”, the “apparent Kd” value was determined as 88.5 nM in the data set with MS2 coat protein [2] (setting [3]) and 64 nM in the data set with MS2 coat protein [2] (setting [4]).

Turning to “UUGUAACGAUUAGGAUAUUAUUAAUAGAACUUUAUGAUAUACAUGAGGAUCACCCAUGUUACUUUUAAGAAGGAAUCGUAUUAU”, the “apparent Kd” value with MS2 coat protein [2] (setting [3]) worked out at 24.4 nM; in the data set with MS2 coat protein [2] (setting [4]), 18.3 nM. Regarding “ACACACCCAUGAGGUCCCUCCACAUGAGGAUCACCCAUGUGCAGAAGGUACGGCACGGUGUGCGGUAAGGAUAUGUACAAGUAA”, the “apparent Kd” value came to 6.08 nM in the data set on MS2 coat protein [2] (setting [3]) and 7.71 nM with MS2 coat protein [2] (setting [4]).
